In brackets after ≈: the same amount, converted by molar mass.
How the values were obtained:
[1] = Inhibition of mTORC1 (unknown origin)-mediated 4EBP1 phosphorylation after 120 mins by ELISA; parameters: species or system Homo sapiens
[2] = Metabolic stability in mouse liver microsomes after 30 mins; type: ADME, Microsome; details: read-out: Stability
[3] = molecular target: Phosphatidylinositol 4,5-bisphosphate 3-kinase catalytic subunit alpha isoform (Homo sapiens, UniProt P42336); experiment: Inhibition of PI3Kalpha (unknown origin) using PIP2 as substrate after 2 hrs by luminescence assay
[4] = Inhibition of mTORC1-mediated phosphorylation of S6 at serine 240/244 in human PC3 cells after 3 hrs by ELISA; type: cell-based; details: PC-3, 3 h
Cytochrome P450 3A4 = Cytochrome P450 3A4 (Homo sapiens, UniProt P08684); experiment: Inhibition of CYP3A4 (unknown origin); type: ADME
Cytochrome P450 2C9 = Cytochrome P450 2C9 (Homo sapiens, UniProt P11712); experiment: Inhibition of CYP2C9 (unknown origin); type: ADME
[5] = Inhibition of mTORC2-mediated phosphorylation of AKT at serine 473 in human PC3 cells after 2 hrs and 50 mins by ELISA; type: cell-based; details: PC-3
In short: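 Compound in 0.3% DMSO was added for 2 h 50 min, followed by 10 min stimulation with 20 ng/mL EGF. After formaldehyde fixation, pAKT (S473) and total AKT were detected by chemiluminescent cell ELISA. IC50 came from pAKT normalized to total AKT, relative to DMSO control. Mean, n ≥ 2.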

Cytochrome P450 2C8 = molecular target: T1, Cytochrome P450 2C8 (Homo sapiens, UniProt P10632); experiment: Inhibition of CYP2C8 (unknown origin); type: ADME
T1 sequence (P10632 whole entry): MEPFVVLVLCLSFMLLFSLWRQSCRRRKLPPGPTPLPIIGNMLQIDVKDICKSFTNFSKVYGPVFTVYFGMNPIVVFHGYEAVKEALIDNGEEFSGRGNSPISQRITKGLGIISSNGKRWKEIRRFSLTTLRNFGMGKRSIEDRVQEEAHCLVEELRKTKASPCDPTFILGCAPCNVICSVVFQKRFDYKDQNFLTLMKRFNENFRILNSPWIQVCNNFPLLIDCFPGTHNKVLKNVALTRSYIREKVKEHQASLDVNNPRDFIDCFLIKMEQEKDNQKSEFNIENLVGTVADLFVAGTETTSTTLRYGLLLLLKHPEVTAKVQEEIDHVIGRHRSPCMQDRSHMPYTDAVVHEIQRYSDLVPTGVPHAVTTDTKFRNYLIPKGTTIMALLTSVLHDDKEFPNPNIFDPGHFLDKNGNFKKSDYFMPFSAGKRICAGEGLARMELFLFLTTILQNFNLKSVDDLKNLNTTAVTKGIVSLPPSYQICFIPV

Cytochrome P450 2D6 = Cytochrome P450 2D6 (Homo sapiens, UniProt P10635); experiment: Inhibition of CYP2D6 (unknown origin); type: ADME
[6] = Apparent permeability across MDCK cells; type: ADME, cell-based, Canis lupus familiaris; details: dog
[7] = Kinetic solubility of the compound; type: physicochemical; details: read-out: Kinetic_solubility
Homo sapiens = species on record: Homo sapiens; experiment: Selectivity ratio of IC50 for PI3Kalpha (unknown origin) to IC50 for mTOR (unknown origin)

Chain of Cytochrome P450 3A4 (P08684 whole entry): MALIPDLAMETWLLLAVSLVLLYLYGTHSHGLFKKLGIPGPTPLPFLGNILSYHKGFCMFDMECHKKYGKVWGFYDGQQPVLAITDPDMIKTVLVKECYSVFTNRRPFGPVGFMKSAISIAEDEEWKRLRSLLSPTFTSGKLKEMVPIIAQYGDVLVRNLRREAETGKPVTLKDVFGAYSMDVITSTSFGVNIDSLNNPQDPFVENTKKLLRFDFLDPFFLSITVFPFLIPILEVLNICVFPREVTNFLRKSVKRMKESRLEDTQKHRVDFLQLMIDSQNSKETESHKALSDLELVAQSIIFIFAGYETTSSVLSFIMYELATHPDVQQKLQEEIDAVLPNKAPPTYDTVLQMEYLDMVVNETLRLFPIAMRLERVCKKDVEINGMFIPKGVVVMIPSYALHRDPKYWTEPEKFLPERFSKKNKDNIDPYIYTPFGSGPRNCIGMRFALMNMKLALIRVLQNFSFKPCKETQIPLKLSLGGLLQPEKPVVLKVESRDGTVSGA
Chain of Phosphatidylinositol 4,5-bisphosphate 3-kinase catalytic subunit alpha isoform (P42336 whole entry, canonical isoform): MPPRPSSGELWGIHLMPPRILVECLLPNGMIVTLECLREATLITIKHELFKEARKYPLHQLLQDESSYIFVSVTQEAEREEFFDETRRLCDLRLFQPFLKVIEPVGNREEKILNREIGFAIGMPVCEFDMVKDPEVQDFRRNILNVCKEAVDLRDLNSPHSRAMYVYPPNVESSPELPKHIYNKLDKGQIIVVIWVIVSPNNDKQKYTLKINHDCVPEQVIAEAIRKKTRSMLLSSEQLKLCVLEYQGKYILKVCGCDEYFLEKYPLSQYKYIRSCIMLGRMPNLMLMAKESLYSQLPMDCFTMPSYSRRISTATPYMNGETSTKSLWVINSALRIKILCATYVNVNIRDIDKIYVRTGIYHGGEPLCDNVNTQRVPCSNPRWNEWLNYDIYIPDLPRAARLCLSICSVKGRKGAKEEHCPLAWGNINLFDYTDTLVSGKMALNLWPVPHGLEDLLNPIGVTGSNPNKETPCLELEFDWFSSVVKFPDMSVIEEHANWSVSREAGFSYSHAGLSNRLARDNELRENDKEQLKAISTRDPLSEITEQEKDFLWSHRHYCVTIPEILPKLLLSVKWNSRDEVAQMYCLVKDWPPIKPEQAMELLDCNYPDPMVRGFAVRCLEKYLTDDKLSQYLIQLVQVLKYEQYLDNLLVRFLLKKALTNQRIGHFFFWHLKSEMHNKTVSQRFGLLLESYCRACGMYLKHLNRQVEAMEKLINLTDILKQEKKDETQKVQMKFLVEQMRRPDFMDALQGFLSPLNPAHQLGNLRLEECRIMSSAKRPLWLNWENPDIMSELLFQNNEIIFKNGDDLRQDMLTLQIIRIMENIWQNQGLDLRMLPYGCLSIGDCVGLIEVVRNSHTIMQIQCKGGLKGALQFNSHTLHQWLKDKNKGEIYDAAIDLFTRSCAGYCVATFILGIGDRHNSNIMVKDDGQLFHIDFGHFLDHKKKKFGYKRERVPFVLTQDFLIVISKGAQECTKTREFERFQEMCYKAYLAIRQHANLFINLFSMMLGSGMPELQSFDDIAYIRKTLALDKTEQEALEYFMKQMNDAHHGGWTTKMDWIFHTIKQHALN
Chain of Cytochrome P450 2D6 (P10635 whole entry): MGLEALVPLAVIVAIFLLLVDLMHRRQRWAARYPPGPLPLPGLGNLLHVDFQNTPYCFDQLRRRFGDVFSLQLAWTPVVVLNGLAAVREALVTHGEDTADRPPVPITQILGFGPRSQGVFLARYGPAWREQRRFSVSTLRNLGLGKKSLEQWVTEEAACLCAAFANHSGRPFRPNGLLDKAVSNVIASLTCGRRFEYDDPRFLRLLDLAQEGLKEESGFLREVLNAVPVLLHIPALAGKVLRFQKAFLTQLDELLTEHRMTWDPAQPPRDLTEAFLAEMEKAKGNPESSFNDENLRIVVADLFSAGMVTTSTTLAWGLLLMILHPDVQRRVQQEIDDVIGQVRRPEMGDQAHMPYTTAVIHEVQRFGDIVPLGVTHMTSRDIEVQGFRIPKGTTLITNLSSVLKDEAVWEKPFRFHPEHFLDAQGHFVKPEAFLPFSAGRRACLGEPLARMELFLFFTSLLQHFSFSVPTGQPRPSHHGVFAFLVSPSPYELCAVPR
Chain of Cytochrome P450 2C9 (P11712 whole entry): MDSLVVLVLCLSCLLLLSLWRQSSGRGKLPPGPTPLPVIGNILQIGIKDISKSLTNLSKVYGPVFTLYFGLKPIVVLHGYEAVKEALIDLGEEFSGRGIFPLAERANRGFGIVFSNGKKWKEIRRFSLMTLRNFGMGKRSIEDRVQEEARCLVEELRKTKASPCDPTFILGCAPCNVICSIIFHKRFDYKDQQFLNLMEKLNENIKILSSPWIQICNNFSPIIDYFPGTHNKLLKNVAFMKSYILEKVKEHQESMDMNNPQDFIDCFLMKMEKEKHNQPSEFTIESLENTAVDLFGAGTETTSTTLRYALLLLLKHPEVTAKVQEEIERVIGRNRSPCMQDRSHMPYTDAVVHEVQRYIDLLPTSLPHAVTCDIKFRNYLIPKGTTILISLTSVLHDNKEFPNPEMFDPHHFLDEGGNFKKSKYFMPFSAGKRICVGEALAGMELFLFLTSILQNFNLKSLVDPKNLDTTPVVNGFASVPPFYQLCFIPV

Row | SMILES | IC50 [1] | remaining at 0.5 h [2] | IC50 [3] | IC50 [4] | INH (Cytochrome P450 3A4) | INH (Cytochrome P450 2C9) | IC50 [5] | INH (Cytochrome P450 2C8) | INH (Cytochrome P450 2D6) | Papp [6] | solubility kinetic [7] | Ratio IC50 (Homo sapiens)
1 | O=C(c1ccc(C(=O)C(F)(F)F)cc1)N1CCOc2ccc(-c3ccc4cn[nH]c4c3)cc2C1 | 0.0035 µM | 60% | 0.259 µM | 0.674 µM | – | – | – | – | – | – | – | –
2 | Cc1cc(S(C)(=O)=O)ccc1C(=O)N1CCOc2ccc(-c3ccc4nc[nH]c4c3)cc2C1 | 0.0057 µM | 51% | > 3 µM | 0.422 µM | 4.1 µM | 2.9 µM | 1.01 µM | 5.4 µM | 9.3 µM | – | – | –
3 | O=C(c1ccc(C(=O)C(F)(F)F)cc1)N1CCOc2ccc(-c3cn[nH]c3)cc2C1 | 0.0297 µM | 3% | 1.05 µM | 0.718 µM | – | – | – | – | – | – | – | –
4 | O=C(c1ccc(C(=O)C(F)(F)F)cc1)N1CCOc2ccc(-c3cccnc3)cc2C1 | 0.0727 µM | – | 1.13 µM | – | – | – | – | – | – | – | – | –
5 | CCS(=O)(=O)c1ccc(C(=O)N2CCOc3ccc(-c4ccc5nc[nH]c5c4)cc3C2)cc1 | 0.0036 µM | 72% | 2.17 µM | 0.343 µM | 2.2 µM | 1.7 µM | 1.08 µM | 5 µM | 3.3 µM | – | – | –
6 | O=C(c1ccc(C(=O)C(F)(F)F)cc1)N1CCOc2ccc(-c3ccccc3)cc2C1 | 0.119 µM | – | 2.31 µM | – | – | – | – | – | – | – | – | –
7 | O=C(c1ccc(C(F)(F)F)cc1)N1CCOc2ccc(-c3ccc4nc[nH]c4c3)cc2C1 | 0.0035 µM | 74% | 1.09 µM | 0.306 µM | 1.9 µM | 1.6 µM | 0.68 µM | 3.6 µM | 3.1 µM | – | – | –
8 | Cc1c(C(=O)N2CCOc3ccc(-c4ccc5nc[nH]c5c4)cc3C2)ccc(S(C)(=O)=O)c1F | 0.0014 µM | 94% | 2.34 µM | 0.329 µM | 3.4 µM | 6.4 µM | 0.437 µM | 3.4 µM | 9.6 µM | – | – | –
9 | O=C(c1ccccc1)N1CCOc2ccc(-c3cnc4ccccc4c3)cc2C1 | 0.2 µM | – | 3.13 µM | – | – | – | – | – | – | – | – | –
10 | CS(=O)(=O)c1ccc(C(=O)N2CCOc3ccc(-c4ccc(N)nc4)cc3C2)cc1 | 0.013 µM | 100% | 2.9 µM | 1.18 µM | > 20 µM | 18.8 µM | 1.97 µM | > 20 µM | > 20 µM | – | – | –
11 | O=C(c1ccc(C(=O)C(F)(F)F)cc1)N1CCOc2ccc(-c3cnc4ccccc4c3)cc2C1 | 0.095 µM | – | 0.398 µM | – | – | – | – | – | – | 16.9 nm/s | 40.1 µM (≈ 19.1 µg/mL) | 4
12 | CC(=O)c1ccc(C(=O)N2CCOc3ccc(-c4ccc5cn[nH]c5c4)cc3C2)cc1 | 0.014 µM | – | 1.8 µM | – | – | – | – | – | – | – | – | –
13 | O=C(c1ccc(C(=O)C(F)(F)F)cc1)N1CCOc2ccc(-c3ccc4[nH]ncc4c3)cc2C1 | 0.0043 µM | 23% | 0.137 µM | 0.503 µM | – | – | – | – | – | – | – | –
14 | CNS(=O)(=O)c1ccc(C(=O)N2CCOc3ccc(-c4ccc5nc[nH]c5c4)cc3C2)cc1 | 0.0035 µM | 64% | 1.09 µM | 0.451 µM | 2.8 µM | 1.1 µM | 0.812 µM | 1.6 µM | 2.3 µM | 42 nm/s | – | –
15 | NS(=O)(=O)c1ccc(C(=O)N2CCOc3ccc(-c4ccc5nc[nH]c5c4)cc3C2)cc1 | 0.0029 µM | 64% | 0.763 µM | 1.8 µM | 6.3 µM | 1.3 µM | 1.67 µM | 13.9 µM | 4.3 µM | 42 nm/s | – | –

— ChEMBL document CHEMBL2331117 (J Med Chem, 2013)
